pIC50: −log10 of the molar value.
How the values were obtained:
G-401 = experiment: 50% growth inhibition of G401 (human kidney carcinoma) cell line compared with untreated control cells; assay type: functional
Method in brief: (§1)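 MTT assay in cells in logarithmic growth, plated in triplicate at 2,500–3,500 cells/well and grown 24 h before test agent was added (day 0). Cultures at 37 °C, 5% CO₂, in media with 10% foetal bovine serum, penicillin, streptomycin and glutamine. Agents were dissolved in DMSO as 5 mM stocks. Absorbance was read at 540 nm. GI50 was taken from the optical density difference between day 0 and the end of drug exposure.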

HT-29 = experiment: 50% growth inhibition of HT-29 (human colorectal carcinoma) cell line compared with untreated control cells; assay type: functional; method in brief: as §1
NCI-H460 = experiment: 50% growth inhibition of H460 (human lung carcinoma) cell line compared with untreated control cells; assay type: functional; method in brief: as §1
A2780 = experiment: 50% growth inhibition of A2780 (Human ovarian carcinoma) cell line compared with untreated control cells; assay type: functional; method in brief: as §1
L1210 = experiment: 50% growth inhibition of L1210 (murine leukemia) cell line compared with untreated control cells; assay type: functional; details: Mus musculus; method in brief: as §1
[1] = Inhibitory activity against protein phosphatase 2A from human red blood cells
Method in brief: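 Purified PP2A (0.3 mU/well) was preincubated 10 min with inhibitor in 50 mM Tris–HCl, pH 7.0, with CaCl₂. The reaction was started with hexapeptide substrate […] (200 μM), run 60 min at room temperature, and stopped with malachite green. A650 was read after 10 min. IC50 came from dose–response curves as the mean of three independent replicates.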

Compound	GI50 (G-401)	GI50 (HT-29)	GI50 (NCI-H460)	GI50 (A2780)	GI50 (L1210)	pIC50 [1]
COC(=O)c1cccc(NC(=O)C2C(C(=O)O)[C@@H]3C=C[C@H]2O3)c1 (stereo not given in full)	> 100 µM	> 100 µM	> 100 µM	97 µM	> 100 µM	4.92
CCOC(=O)c1ccc(NC(=O)C2C(C(=O)O)[C@@H]3CC[C@H]2O3)cc1 (stereo not given in full)	> 100 µM	> 100 µM	> 100 µM	80 µM	> 100 µM	5.04
O=C(O)c1cccc(NC(=O)C2C(C(=O)O)[C@@H]3C=C[C@H]2O3)c1 (stereo not given in full)	> 100 µM	> 100 µM	> 100 µM	82 µM	> 100 µM	5.15
CC(=O)NC[C@@]12CC[C@@H](O1)C1C(=O)OC(=O)[C@H]12 (stereo not given in full)	> 100 µM	> 100 µM	> 100 µM	95 µM	> 100 µM	< 4.00
CN.CNC(=O)C1C(C(=O)O)[C@@H]2C=C[C@H]1O2 (stereo not given in full)	> 100 µM	89 µM	> 100 µM	88 µM	> 100 µM	< 4.00
COC(=O)c1cccc(NC(=O)C2C(C(=O)O)[C@@H]3CC[C@H]2O3)c1 (stereo not given in full)	> 100 µM	> 100 µM	> 100 µM	90 µM	> 100 µM	5.11
CN(C)C(=O)C1C(C(=O)O)[C@@H]2C=C[C@H]1O2.CNC (stereo not given in full)	25 µM	49 µM	41 µM	40 µM	48 µM	5.49
C[C@@]12C(=O)OC(=O)[C@]1(C)[C@H]1CC[C@@H]2O1 [CANTHARIDIN]	3.5 µM	6.4 µM	4.3 µM	10 µM	15 µM	6.22
O=C(OC[C@H]1C[C@@H]2O[C@H]1[C@H]1C(=O)OC(=O)[C@H]12)c1ccccc1	53 µM	57 µM	43 µM	30 µM	49 µM	4.89
CC(=O)NC[C@@]12C=C[C@@H](O1)C1C(=O)OC(=O)[C@H]12 (stereo not given in full)	> 100 µM	> 100 µM	> 100 µM	98 µM	> 100 µM	< 4.00
O=C1OC(=O)C2C1[C@@H]1CC[C@H]2O1 (stereo not given in full)	35 µM	33 µM	50 µM	39 µM	13 µM	6.02
N#CC[C@]12C=C[C@H](O1)[C@@H]1C(=O)OC(=O)C12 (stereo not given in full)	> 100 µM	> 100 µM	> 100 µM	85 µM	> 100 µM	< 4.00
COC(=O)C1C(C(=O)Nc2ccc(Cl)cc2)[C@H]2CC[C@@H]1O2 (stereo not given in full)	> 100 µM	> 100 µM	> 100 µM	98 µM	> 100 µM	< 4.00
O=C(O)C1C(C(=O)OCc2ccccc2)[C@H]2CC[C@@H]1O2 (single isomer, unassigned)	> 100 µM	> 100 µM	> 100 µM	81 µM	> 100 µM	< 4.00
CCOC(=O)c1ccc(NC(=O)C2C(C(=O)O)[C@@H]3C=C[C@H]2O3)cc1 (stereo not given in full)	> 100 µM	> 100 µM	> 100 µM	83 µM	> 100 µM	4.68
